# Most compounds without a hit are left out; they make up all but 2.3% or so of the library.
# TRPC6 activator: mouse TRPC6 channel activation | Q61143 | HEK293-TRPC6 membrane potential dye fluorescence; active compounds read high | B-score at 10 µM | 310,000 tested, 0.13% active | AID 2550;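 active = B-score of the integrated fluorescence ratio above library mean plus 3 SD, and starting fluorescence ratio within library mean plus 5 SD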;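 note: higher score means more depolarization so channel activation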
# Target sequence (Q61143 whole entry, looked up): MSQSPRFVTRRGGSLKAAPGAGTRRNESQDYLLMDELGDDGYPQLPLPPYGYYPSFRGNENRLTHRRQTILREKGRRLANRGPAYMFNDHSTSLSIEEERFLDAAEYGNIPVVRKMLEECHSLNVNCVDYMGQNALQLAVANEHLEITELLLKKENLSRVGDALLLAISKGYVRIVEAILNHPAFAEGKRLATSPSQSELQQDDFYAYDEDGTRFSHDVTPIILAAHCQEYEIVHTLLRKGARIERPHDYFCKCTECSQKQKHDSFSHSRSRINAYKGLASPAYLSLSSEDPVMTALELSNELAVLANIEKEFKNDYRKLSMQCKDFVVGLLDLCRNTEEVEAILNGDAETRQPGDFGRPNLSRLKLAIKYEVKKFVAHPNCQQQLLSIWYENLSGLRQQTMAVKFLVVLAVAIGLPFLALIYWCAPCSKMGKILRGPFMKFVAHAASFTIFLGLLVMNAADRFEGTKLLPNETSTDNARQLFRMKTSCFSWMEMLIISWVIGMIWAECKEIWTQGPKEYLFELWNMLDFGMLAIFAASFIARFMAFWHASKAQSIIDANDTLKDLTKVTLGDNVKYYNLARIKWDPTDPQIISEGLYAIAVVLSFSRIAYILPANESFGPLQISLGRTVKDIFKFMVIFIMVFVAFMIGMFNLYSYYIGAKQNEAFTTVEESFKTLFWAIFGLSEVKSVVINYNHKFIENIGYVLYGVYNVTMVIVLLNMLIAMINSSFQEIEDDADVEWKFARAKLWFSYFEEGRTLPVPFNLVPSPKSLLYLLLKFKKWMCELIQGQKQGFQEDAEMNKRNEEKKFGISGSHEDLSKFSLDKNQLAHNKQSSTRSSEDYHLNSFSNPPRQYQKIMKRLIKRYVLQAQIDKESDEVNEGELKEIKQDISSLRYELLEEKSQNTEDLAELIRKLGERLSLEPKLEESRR
# TRPC4 potent: TRPC4 (mouse) allosteric potentiation; HEK293 TRPC4beta/mu-opioid, DAMGO EC20, Fluo-4 Ca2+ flux; active compounds read high; 310,000 tested, 0.42% active; B-score at 10 µM; AID 2227; Q9QUQ5;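 active = B-score of calcium response area above 5 SD of library B-scores, with initial fluorescence ratio within 5 SD of library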
# TRPC4 block: inhibitors of mouse TRPC4 channel | 300,000 tested, 0.39% active | B-score at 10 µM | HEK293 TRPC4beta/mu-opioid, DAMGO-evoked Fluo4 calcium flux; active compounds read low;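 active = B-score over 3 SD under the library average, no early fluorescence shift, positive overall ratio signal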
#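 material = TRPC4beta/mu-opioid receptor HEK293 cell line | probe or stimulus = sequential submaximal and maximal DAMGO stimulation | compound dosing = one concentration per compound | measured by = Fluo4 Ca2+ flux fluorescence | evaluation = integrated fluorescence ratio relative to baseline, converted to per-well B score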
# TRPC6 inh: blocks the mouse TRPC6 cation channel. B-score at 10 µM. 310,000 tested, 1.1% active. Q61143. HEK293-TRPC6, membrane potential dye, ACh-evoked depolarization; active compounds read low;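 active = B-score under library mean minus 3 SD, initial fluorescence not abnormally high, positive integrated signal ratio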;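 note: B-score derived from integrated fluorescence ratio over the kinetic read; more negative B-score means stronger inhibition of depolarization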
# TRPC4 act: opens the mouse TRPC4 cation channel. B-score at 10 µM. Q9QUQ5. HEK293 TRPC4beta/mu-opioid, Fluo4 calcium fluorescence; active compounds read high. 310,000 tested, 0.49% active. AID 2237;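 active = B-score above 5 SD of library B-scores, and initial fluorescence ratio not above library mean plus 5 SD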;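 note: positive B-score marks a calcium rise read as TRPC4 activation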
#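 Assay system: HEK293 stable line with TRPC4beta plus mu-opioid receptor; schedule: 45 min room-temperature Fluo4 loading, 110 s read; technique: kinetic Fluo4 calcium fluorescence; evaluation: integrated baseline-normalised fluorescence ratio, converted to per-well B score; controls: buffer (low) and maximal DAMGO (high)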
# TRPC4 sel inh 2: mouse TRPC4 off-target activity of TRPC6 inhibitors, second screen; shares compounds with TRPC6 inh; HEK293 TRPC4/MOR, membrane potential dye fluorescence; channel activated by saturating DAMGO dose; inhibition, % at 10 µM; 920 tested, 42% active;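 active = compounds whose fluorescence signal differed from control wells by over 3 SD, either direction, in both duplicate plates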
# TRPC4 spec: selectivity of TRPC6 inhibitors: effect on mouse TRPC4; HEK293 TRPC4/mu-opioid, membrane potential fluorescence; activity change, negative = inhibition, % at 10 µM; shares compounds with TRPC6 inh; AID 2777; 920 tested, 61% active;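 active = rise or fall in signal beyond 3 SD of buffer-only wells in both replicate plates, either sign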;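 note: integrated kinetic ratio of fluorescence range over baseline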
# HEK293 MPD ctr 2-1: second check of TRPC6 inhibitor effects in parental HEK293 cells. shares compounds with TRPC6 inh. parental HEK293 membrane potential dye fluorescence; maximal acetylcholine challenge after compound addition. signal change vs control, % at 10 µM. 920 tested, 31% active;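 active = membrane potential signal moving either way by over 3 SD of the maximum-effect control, in both duplicate plates, meaning non-specific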
# HEK293 MPD ctr-1: checks TRPC6 inhibitor effects in parental HEK293 cells; shares compounds with TRPC6 inh; parental HEK293 membrane potential dye fluorescence; membrane potential signal change, % at 10 µM; 920 tested, 60% active; AID 2780;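 active = membrane potential signal shifting up or down by more than 3 SD of buffer-only wells, on both duplicate plates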
# HEK293 MPD ctr-2: counter-screen for TRPC6 modulators: effect in parental HEK293 cells; 2,400 tested, 51% active; shares compounds with TRPC6 inh; membrane potential dye fluorescence; membrane potential signal change, % at 10 µM;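 active = membrane potential signal moves up or down beyond 5 SD from buffer-only wells, on both duplicate plates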
# HEK293 MPD ctr 2-2: second counter-screen for TRPC6 modulators: effect in parental HEK293 cells. shares compounds with TRPC6 inh. membrane potential dye fluorescence; after compound, maximal acetylcholine stimulation. inhibition, % at 10 µM. 2,400 tested, 14% active. AID 488926;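 active = membrane potential signal drops by more than 5 SD from the mean control signal, in both duplicate plates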
# TRPC4 ctr mod: selectivity of TRPC6 modulators against mouse TRPC4; shares compounds with TRPC6 inh; HEK293 TRPC4/mu-opioid, membrane potential fluorescence; percent change from control (negative = decrease, positive = increase), % at 10 µM; 2,400 tested, 69% active;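 active = membrane potential signal moved up or down beyond 5 SD of buffer control wells, in both duplicate plates, actives on both sides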
# TRPC4/MOR inh 2: second check of whether TRPC6 modulators also affect mouse TRPC4 | shares compounds with TRPC6 inh | HEK293 TRPC4/mu-opioid, membrane potential dye fluorescence; stimulated with maximal-effect DAMGO | inhibition, % at 10 µM | 2,400 tested, 55% active | AID 488928;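 active = drop in membrane potential signal beyond 5 SD of the control wells in both duplicate plates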;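 note: TRPC4 counter screen for TRPC6 hits run under conditions tuned for TRPC6 not TRPC4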
# TRPC6 inh conf: mouse TRPC6 inhibitor confirmation. shares compounds with TRPC6 inh. HEK293-TRPC6, membrane potential dye, ACh-evoked depolarization. inhibition, % at 10 µM. 3,300 tested, 43% active. AID 488960;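 active = fluorescence ratio falls more than 5 SD below the full-stimulation control mean, in both duplicate runs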;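 note: integrated fluorescence ratio of peak minus minimum over baseline after agonist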
# TRPC6 act confirm: confirmation of mouse TRPC6 activators | shares compounds with TRPC6 inh | HEK293-TRPC6 membrane potential dye fluorescence, FDSS | activation, % at 10 µM | 2,800 tested, 11% active | AID 488961;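 active = ratio signal rise beyond 5 SD above unstimulated control wells' mean, seen in both duplicate runs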
# Numbers stand for hits; – = inactive; · = no result given; + = active, no number.
SMILES,TRPC6 activator,TRPC4 potent,TRPC4 block,TRPC6 inh,TRPC4 act,HEK293 MPD ctr-2,HEK293 MPD ctr 2-2,TRPC4 ctr mod,TRPC4/MOR inh 2,TRPC6 inh conf,TRPC6 act confirm,others
O=C(N/N=C/c1cc(Br)cc(Br)c1O)c1cccc(S(=O)(=O)N2CCOCC2)c1,–,–,–,-5.7,–,–,–,26%,–,–,–,
COc1ccc(CNc2nc3ccccc3n2CCN2CCCCC2)cc1,–,–,–,–,–,·,·,·,·,·,·,
CC1=C(CC(=O)O)c2cc(F)ccc2/C1=C/c1ccc(S(C)=O)cc1 (centres undefined),–,–,–,–,–,·,·,·,·,·,·,
CC[n+]1c(/C=C/c2ccc(N(C)C)cc2)ccc2ccccc21,–,–,–,–,–,·,·,·,·,·,·,
COc1ccccc1Nc1nc(NCC2CCCO2)c2ccccc2n1 (centres undefined),–,–,-7,-8.8,–,·,·,·,·,112%,–,TRPC4 sel inh 2=32%;TRPC4 spec=-13%;HEK293 MPD ctr 2-1=–;HEK293 MPD ctr-1=-139%
CC(C)c1cc(C(=O)N2CCCC(Nc3ccc(F)cc3)C2)nc(N)n1 (centres undefined),–,–,–,-5.93,–,–,–,–,–,–,–,
O=C(O)c1cc(NN=C2c3ccccc3-c3ccccc32)ccc1Cl,–,–,-8,-5.4,–,–,–,-12%,59%,61%,·,
Cc1ccc(C(OCC(O)CNC(CO)C(O)c2ccc([N+](=O)[O-])cc2)c2ccccc2)cc1 (centres undefined),–,–,–,–,–,·,·,·,·,·,·,
COC(=O)c1ccccc1S(=O)(=O)NNC(=O)Nc1ccccc1,–,–,–,–,–,·,·,·,·,·,·,
CC12CC(NC(=O)N1c1cccc(C(=O)N3CCCCC3)c1)c1ccccc1O2 (centres undefined),–,–,–,–,–,·,·,·,·,·,·,
O=C(CNC1CCCC1)Nc1ccc(N2CCCCCC2)cc1,–,–,–,-5.35,–,–,–,-13.0%,65.5%,66.0%,–,
CN(C(=O)CSc1ncnc2scc(-c3ccccc3)c12)C1CCS(=O)(=O)C1 (centres undefined),–,–,–,–,–,·,·,·,·,·,·,
CCN(CC)CCNc1c2c(c(C#N)c3nc4ccccc4n13)CCCC2,–,–,–,-5.1,–,–,–,-18%,36%,42%,–,
O=C(CSCc1ccc(F)cc1)N1CCN(c2ccc(F)cc2)CC1,–,–,–,-5.4,–,–,–,–,–,–,–,
COc1cc2c(cc1OC)C(c1ccc(-c3ccc(Cl)c(Cl)c3)o1)=NCC2,–,–,–,–,–,·,·,·,·,·,·,
COc1ccccc1NC(=O)COc1ccc(Br)cc1CNC1CCCC1,–,–,–,-7.6,–,·,·,·,·,–,–,TRPC4 sel inh 2=54%;TRPC4 spec=14%;HEK293 MPD ctr 2-1=238%;HEK293 MPD ctr-1=9.8%
CCCOc1ccccc1Cn1c(=O)oc2ccccc21,–,–,–,–,–,·,·,·,·,·,·,
Cc1ccccc1C(=O)Nc1ccc(C(=O)N/N=C/c2ccc(O)cc2)cc1,–,–,–,–,–,·,·,·,·,·,·,
Cc1ccc2nc(C)cc(N3CCOCC3)c2c1,–,–,–,-11,–,-300%,96%,-45%,69%,75%,–,
CCCn1c2c(c(=N)c3c1CCC3)CCC2,–,–,–,-8.06,–,·,·,·,·,–,–,TRPC4 sel inh 2=77.5%;TRPC4 spec=-28.2%;HEK293 MPD ctr 2-1=11.5%;HEK293 MPD ctr-1=-578.5%
CCC(C)(C)n1nnnc1C(c1cc2cc3c(cc2[nH]c1=O)OCO3)N1CCCCC1 (centres undefined),–,–,–,-5.89,–,–,–,–,–,–,·,
Cc1cccc(C)c1N(C(=O)c1ccco1)C(C(=O)NC1CCCC1)c1ccncc1 (centres undefined),–,–,–,–,–,·,·,·,·,·,·,
CN(C)CCNc1c2c(c(C#N)c3nc4ccccc4n13)CCCC2,–,–,–,-11,–,·,·,·,·,73%,–,TRPC4 sel inh 2=60%;TRPC4 spec=-28%;HEK293 MPD ctr 2-1=48%;HEK293 MPD ctr-1=-384%
O=C1S/C(=C\c2ccc(N3CCOCC3)o2)C(=O)N1Cc1c(F)cccc1Cl,28.4,17,–,–,43,226.0%,–,117.0%,–,–,–,
CCCN1CCC(=NNc2ccc(S(=O)(=O)N(CC)CC)cc2[N+](=O)[O-])CC1,–,–,–,-5.89,–,–,–,-11.0%,51.0%,46.5%,–,
SMILES,TRPC6 activator,TRPC4 potent,TRPC4 block,TRPC6 inh,TRPC4 act,HEK293 MPD ctr-2,HEK293 MPD ctr 2-2,TRPC4 ctr mod,TRPC4/MOR inh 2,TRPC6 inh conf,TRPC6 act confirm,others
Cn1c(NCc2c[nH]c3ccccc23)nc2ccccc21,–,–,-5,-6.7,–,·,·,·,·,–,–,TRPC4 sel inh 2=48%;TRPC4 spec=-12%;HEK293 MPD ctr 2-1=–;HEK293 MPD ctr-1=-214%
CN(c1ccc(OCC(=O)OCC(=O)NCc2ccco2)cc1)S(=O)(=O)c1ccc2ccccc2c1,–,–,–,–,–,·,·,·,·,·,·,
Cc1ccc2nc(N(CCCN(C)C)C(=O)c3ccco3)sc2c1,–,–,–,-7.1,–,·,·,·,·,78%,–,TRPC4 sel inh 2=34%;TRPC4 spec=-20%;HEK293 MPD ctr 2-1=–;HEK293 MPD ctr-1=-146%
CCN1CCN(c2cc(C)c3cc(NC(=O)c4ccc(C)c(C)c4)ccc3n2)CC1,–,–,–,–,–,·,·,·,·,·,·,
CC(C)c1ccccc1NC(=O)COC(=O)C1(C)CC1(Cl)Cl (centres undefined),–,–,–,–,–,·,·,·,·,·,·,
CCOc1ccc(-n2c(SCC(N)=O)nc3sc4c(c3c2=O)CCN(C)C4)cc1,–,–,–,–,–,·,·,·,·,·,·,
CCCCCCCCCCOC(=O)C[N+](C)(C)C/C=C(/C)Cl,–,–,–,-5.31,–,134.0%,–,29.5%,41.5%,63.5%,·,
CC1=Nc2ccccc2/C1=C/c1sc(=S)n(-c2cccc(C(=O)O)c2)c1O,56,11,–,–,44,+,–,212%,–,–,314%,
CCCCCCN1C=CC=C/C1=C/C=C(C#N)C#N,25.8,–,–,–,–,370.5%,–,101.5%,–,–,117.5%,

# Screening data deposited in PubChem by Johns Hopkins Ion Channel Center.
